# What was measured:
# [1] = Toxicity in complete freund's adjuvant-induced DBA/1 mouse arthritis model assessed as effect on appetite at 10 mg/kg, po qd administered starting from 29 day post-CFA challenge and measured on day 29, 33, 36, 40 and 43; format: organism-based; details: in vivo, 696 h
# Summary of the method: (§1)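 CIA in male DBA/1 mice: intradermal bovine type II collagen in CFA on day 0, collagen II in IFA boost on day 20. Randomized on day 29 and given oral doses once daily (n=6 per group) alongside vehicle and naive groups. Body weights recorded over the study days.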
# [2] = target: Epidermal growth factor receptor (Homo sapiens, UniProt P00533); experiment: Inhibition of recombinant human GST-tagged EGFR cytoplasmic domain (668 to 1210 residues) expressed in baculovirus expression system using Z'-lyte-labelled tyr-4 peptide as substrate measured after 1 hr by FRET assay
# Summary of the method: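 Z'-LYTE kinase assay. Compounds tested as 3-fold serial dilutions in aqueous solution containing 4% DMSO. Fluorescence read at 400 nm excitation and 445/520 nm emission. IC50 is the mean of ≥3 assays in triplicate.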
# [3] = Kinetic aqueous solubility of the compound in pH 7.4 phosphate buffered saline incubated for 24 hrs under shaking condition by HPLC analysis; format: physicochemical; details: read-out: Kinetic_solubility
# Summary of the method: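 Dry powder shaken 24 h at 25 °C in 0.1 M phosphate buffer, pH 7.4, then filtered through a 0.45 µm membrane. Concentration determined by HPLC against a standard of the compound in DMSO. Mean of three separate assays in triplicate.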
# [4] = target: T1, Tyrosine-protein kinase Tec (Homo sapiens, UniProt P42680); experiment: Inhibition of recombinant human N-terminal GST-fused TEC catalytic domain (359 to 631 residues) expressed in baculovirus expression system using biotin-labelled STK/TK as substrate measured after 1 hr by HTRF assay
# T1 sequence (P42680 whole entry): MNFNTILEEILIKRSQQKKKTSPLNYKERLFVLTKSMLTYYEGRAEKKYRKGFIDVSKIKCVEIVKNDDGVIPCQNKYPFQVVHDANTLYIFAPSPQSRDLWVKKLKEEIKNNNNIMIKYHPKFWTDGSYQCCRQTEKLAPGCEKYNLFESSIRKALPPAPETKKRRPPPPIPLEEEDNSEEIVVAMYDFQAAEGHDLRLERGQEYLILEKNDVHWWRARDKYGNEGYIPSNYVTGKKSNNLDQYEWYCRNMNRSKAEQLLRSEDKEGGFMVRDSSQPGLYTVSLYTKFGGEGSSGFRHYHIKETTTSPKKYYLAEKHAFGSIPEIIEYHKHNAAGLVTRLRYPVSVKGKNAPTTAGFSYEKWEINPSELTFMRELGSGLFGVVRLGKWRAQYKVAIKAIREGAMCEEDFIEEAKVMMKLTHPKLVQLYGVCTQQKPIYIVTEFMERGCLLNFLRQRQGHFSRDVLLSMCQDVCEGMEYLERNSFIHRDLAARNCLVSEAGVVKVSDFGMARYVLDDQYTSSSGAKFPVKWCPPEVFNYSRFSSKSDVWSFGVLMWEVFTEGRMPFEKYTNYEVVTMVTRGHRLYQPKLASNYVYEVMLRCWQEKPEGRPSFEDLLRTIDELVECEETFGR
# Summary of the method: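 HTRF KinEase format: TEC kinase and substrate mixed with serial compound concentrations at rt, then ATP added to start. Stopped after 1 h with EDTA detection solution containing europium anti-phosphotyrosine antibody and streptavidin-XL665. Read after a further 1 h at rt. Mean of ≥3 assays in triplicate.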
# [5] = target: Proto-oncogene tyrosine-protein kinase Src (Homo sapiens, UniProt P12931); experiment: Inhibition of recombinant full-length human SRC using KVEKIGEGTYGVVYK as substrate measured after 40 mins in presence of [gamma33P]ATP by scintillation counting analysis
# Summary of the method: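 Started with Mg/ATP at room temperature; 40 min incubation. Stopped with 0.5% phosphoric acid, filtermat-spotted, washed, scintillation counted. Mean of ≥3 assays in triplicate.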
# [6] = Clearance in Sprague-Dawley rat at 2 mg/kg, iv by LC-MS/MS analysis; format: ADME, organism-based; details: in vivo
# Summary of the method: (§2)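 Male Sprague-Dawley rats (187-205 g, n=6 per route). IV group: 2 mg/kg by tail vein in 10% DMSO/90% PEG400, fed animals. Oral group: 5 mg/kg as a 0.5% methylcellulose suspension, fasted animals. Jugular cannula blood taken pre-dose and from 0.033 h (iv only) to 24 h. Plasma stored at -20 °C and analysed by LC-MS/MS.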
# [7] = target: T2, Tyrosine-protein kinase ITK/TSK (Homo sapiens, UniProt Q08881); experiment: Inhibition of recombinant human ITK (352 to 617 residues) using myelin basic protein as substrate measured after 40 mins in presence of [gamma33P]ATP by scintillation counting analysis
# T2 sequence (Q08881 whole entry): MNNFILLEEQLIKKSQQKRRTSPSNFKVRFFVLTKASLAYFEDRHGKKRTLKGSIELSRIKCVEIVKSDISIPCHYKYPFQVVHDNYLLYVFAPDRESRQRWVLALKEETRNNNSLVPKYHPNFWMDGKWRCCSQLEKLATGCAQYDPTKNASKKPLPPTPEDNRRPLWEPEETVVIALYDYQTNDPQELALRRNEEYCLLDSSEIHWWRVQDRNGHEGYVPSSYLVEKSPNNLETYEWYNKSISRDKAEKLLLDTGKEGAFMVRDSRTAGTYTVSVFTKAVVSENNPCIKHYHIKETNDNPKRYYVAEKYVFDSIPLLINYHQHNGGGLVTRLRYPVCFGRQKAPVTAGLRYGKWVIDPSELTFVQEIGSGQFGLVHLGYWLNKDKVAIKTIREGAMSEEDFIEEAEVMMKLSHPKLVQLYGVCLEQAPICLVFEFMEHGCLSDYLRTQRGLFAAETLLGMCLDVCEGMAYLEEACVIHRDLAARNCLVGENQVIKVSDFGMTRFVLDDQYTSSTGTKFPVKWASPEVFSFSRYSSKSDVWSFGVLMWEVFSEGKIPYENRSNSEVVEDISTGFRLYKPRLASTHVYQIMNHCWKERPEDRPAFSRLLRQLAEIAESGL
# Homo sapiens [8] = species on record: Homo sapiens; experiment: Selectivity ratio of IC50 for human full-length recombinant FYN to IC50 for inhibition of FAM-labeled peptide binding to full-length human N-terminal GST-tagged BTK (2 to 659 residues) expressed in baculovirus infected Sf21 insect cells
# Summary of the method: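 Ratio of kinase IC50 to BTK IC50. BTK measured by off-chip mobility shift: compound preincubated 10 min with BTK in 50 mM HEPES pH 7.5, 0.01% Brij-35, then FAM-labelled peptide and ATP added, 28 °C. Stopped with EDTA buffer; percent conversion fitted for IC50. Each panel kinase assayed in triplicate.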
# [9] = Stability in mouse plasma assessed as parent compound remaining at 1 uM measured after 2 hrs by LC-MS/MS analysis; format: ADME, cell-free; details: read-out: Stability
# Summary of the method: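 Compound at 1 µM initial concentration incubated 2 h at 37 °C in plasma. Quenched with 10 volumes of methanol containing internal standard, then centrifuged. Supernatant diluted with an equal volume of water and analysed by LC-MS/MS. Read-out is % parent remaining. Mean of three separate assays run in triplicate.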
# [10] = Half life in Sprague-Dawley rat at 2 mg/kg, iv by LC-MS/MS analysis; format: ADME, organism-based; details: in vivo; summary of the method: as §2
# [11] = target: Tyrosine-protein kinase Yes (Homo sapiens, UniProt P07947); experiment: Inhibition of human full-length recombinant YES using poly(Glu, Tyr) 4:1 as substrate measured after 40 mins in presence of [gamma-33P]-ATP by scintillation counting analysis
# Summary of the method: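 Started with Mg/ATP at room temperature; 40 min incubation. Stopped with 0.5% phosphoric acid, spotted onto Filtermat A, washed, scintillation counted. Mean of ≥3 assays in triplicate.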
# [12] = Toxicity in complete freund's adjuvant-induced DBA/1 mouse arthritis model assessed as change in body weight at 10 mg/kg, po qd administered starting from 29 day post-CFA challenge and measured on day 29, 33, 36, 40 and 43; format: organism-based; details: in vivo, 696 h; summary of the method: as §1
# Homo sapiens [13] = species on record: Homo sapiens; experiment: Selectivity ratio of IC50 for recombinant mouse full-length BLK V421E mutant to IC50 for inhibition of FAM-labeled peptide binding to full-length human N-terminal GST-tagged BTK (2 to 659 residues) expressed in baculovirus infected Sf21 insect cells
# Summary of the method: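 Ratio is BLK IC50 divided by BTK IC50. BLK: radiometric, 50 mM Tris pH 7.5, 0.1 mM EGTA, 0.1 mM Na3VO4, 0.1% mercaptoethanol, 0.1 mg/mL poly(Glu,Tyr) 4:1, 10 mM Mg acetate, [γ-33P]ATP, 40 min room temperature, phosphoric acid stop, filter-bound scintillation counting. BTK: off-chip mobility shift with FAM-peptide. Triplicates, ≥3 assays.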
# [14] = target: Tyrosine-protein kinase BTK (Homo sapiens, UniProt Q06187); experiment: Reversible inhibition of sodium orthovanadate-stimulated BTK autophosphorylation at Tyr223 residues in human Ramos cells preincubated for 2 hrs followed by sodium orthovanadate addition and measured after 15 mins by Western blot analysis; format: cell-based
# Sequence of Tyrosine-protein kinase BTK (Q06187 whole entry): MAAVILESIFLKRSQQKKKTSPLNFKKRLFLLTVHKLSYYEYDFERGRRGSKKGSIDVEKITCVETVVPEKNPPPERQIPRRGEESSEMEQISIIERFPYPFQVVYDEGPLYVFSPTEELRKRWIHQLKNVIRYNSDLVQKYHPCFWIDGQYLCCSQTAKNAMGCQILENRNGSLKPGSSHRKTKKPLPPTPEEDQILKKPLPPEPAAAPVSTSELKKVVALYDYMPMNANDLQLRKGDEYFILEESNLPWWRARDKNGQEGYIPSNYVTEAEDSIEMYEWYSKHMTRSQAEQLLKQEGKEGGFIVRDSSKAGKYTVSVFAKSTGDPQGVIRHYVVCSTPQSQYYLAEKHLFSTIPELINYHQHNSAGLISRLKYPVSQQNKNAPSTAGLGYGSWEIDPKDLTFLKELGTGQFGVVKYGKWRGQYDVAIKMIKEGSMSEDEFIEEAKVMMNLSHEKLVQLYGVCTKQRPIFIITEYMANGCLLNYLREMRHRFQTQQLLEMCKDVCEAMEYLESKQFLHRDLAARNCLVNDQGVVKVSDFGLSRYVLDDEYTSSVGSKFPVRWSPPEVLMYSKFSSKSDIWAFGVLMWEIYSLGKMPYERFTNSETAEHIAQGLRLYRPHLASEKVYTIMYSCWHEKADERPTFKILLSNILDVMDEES
# Sequence of Tyrosine-protein kinase Yes (P07947 whole entry): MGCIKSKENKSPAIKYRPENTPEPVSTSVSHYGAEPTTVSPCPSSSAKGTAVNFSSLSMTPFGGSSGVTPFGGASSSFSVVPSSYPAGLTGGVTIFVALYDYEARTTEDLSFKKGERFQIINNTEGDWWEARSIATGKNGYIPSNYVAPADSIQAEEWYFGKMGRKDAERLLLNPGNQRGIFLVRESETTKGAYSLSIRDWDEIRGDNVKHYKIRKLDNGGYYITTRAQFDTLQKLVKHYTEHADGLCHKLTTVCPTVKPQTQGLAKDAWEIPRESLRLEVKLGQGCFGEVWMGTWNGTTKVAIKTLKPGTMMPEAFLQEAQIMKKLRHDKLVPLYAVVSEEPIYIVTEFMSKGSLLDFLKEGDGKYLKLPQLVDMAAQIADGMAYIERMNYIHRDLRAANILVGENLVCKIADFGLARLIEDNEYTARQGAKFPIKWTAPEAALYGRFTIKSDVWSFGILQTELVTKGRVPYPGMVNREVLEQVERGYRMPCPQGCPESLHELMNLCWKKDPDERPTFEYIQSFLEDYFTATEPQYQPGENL
# Sequence of Proto-oncogene tyrosine-protein kinase Src (P12931 2-536 limits assumed): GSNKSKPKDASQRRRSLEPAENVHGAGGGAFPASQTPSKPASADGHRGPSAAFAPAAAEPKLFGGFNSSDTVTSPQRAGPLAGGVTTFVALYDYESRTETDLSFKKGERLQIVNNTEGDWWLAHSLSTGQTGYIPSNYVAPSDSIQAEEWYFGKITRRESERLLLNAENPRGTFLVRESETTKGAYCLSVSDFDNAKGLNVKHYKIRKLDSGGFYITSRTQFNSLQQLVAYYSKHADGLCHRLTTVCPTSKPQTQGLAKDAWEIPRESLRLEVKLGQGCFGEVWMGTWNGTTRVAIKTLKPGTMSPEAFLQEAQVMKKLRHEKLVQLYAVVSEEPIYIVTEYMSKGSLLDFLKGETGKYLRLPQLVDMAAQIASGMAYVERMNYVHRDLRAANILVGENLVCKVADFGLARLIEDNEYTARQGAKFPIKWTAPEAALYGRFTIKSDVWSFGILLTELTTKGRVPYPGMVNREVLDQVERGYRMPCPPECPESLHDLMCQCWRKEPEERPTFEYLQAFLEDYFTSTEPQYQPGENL
# Sequence of Epidermal growth factor receptor (P00533 whole entry, the tested form may be a part): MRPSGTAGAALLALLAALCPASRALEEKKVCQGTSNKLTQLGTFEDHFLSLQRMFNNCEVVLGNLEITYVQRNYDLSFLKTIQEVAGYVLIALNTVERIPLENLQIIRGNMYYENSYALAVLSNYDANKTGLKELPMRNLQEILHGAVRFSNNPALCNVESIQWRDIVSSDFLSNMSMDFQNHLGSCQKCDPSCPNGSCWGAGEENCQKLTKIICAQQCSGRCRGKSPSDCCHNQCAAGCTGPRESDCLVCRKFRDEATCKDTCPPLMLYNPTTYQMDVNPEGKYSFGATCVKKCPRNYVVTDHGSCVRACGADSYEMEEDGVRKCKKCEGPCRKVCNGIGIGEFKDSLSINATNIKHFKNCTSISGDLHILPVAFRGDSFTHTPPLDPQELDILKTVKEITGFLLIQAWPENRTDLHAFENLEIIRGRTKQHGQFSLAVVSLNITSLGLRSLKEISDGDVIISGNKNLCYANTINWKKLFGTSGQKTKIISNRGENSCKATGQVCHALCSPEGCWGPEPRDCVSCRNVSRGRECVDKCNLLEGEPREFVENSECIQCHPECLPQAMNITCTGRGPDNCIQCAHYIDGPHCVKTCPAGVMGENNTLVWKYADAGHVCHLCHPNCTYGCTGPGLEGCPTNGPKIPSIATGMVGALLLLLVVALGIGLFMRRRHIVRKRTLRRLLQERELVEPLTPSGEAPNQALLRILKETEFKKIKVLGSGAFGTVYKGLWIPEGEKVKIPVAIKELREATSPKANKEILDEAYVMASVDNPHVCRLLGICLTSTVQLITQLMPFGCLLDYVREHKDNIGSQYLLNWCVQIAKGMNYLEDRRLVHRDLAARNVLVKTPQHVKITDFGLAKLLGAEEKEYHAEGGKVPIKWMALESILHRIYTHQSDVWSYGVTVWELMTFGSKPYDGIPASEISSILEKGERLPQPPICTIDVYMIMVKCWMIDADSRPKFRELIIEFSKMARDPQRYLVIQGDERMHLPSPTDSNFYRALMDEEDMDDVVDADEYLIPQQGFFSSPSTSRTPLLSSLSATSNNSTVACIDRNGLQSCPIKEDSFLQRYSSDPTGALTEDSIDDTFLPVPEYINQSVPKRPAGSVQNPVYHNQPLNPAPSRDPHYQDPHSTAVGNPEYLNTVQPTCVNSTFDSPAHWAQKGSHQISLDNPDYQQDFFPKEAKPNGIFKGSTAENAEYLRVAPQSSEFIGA
smiles,measurement,setting,value
COc1cc2cn[nH]c2cc1-c1ccc(F)c2c(N)c(C(N)=O)cnc12,Activity,[1],Non-Toxic
same,IC50,[2],> 2000 nM
same,solubility kinetic at 24 h,[3],7.3 µg/mL
same,IC50,[4],227 nM
same,IC50,[5],903 nM
same,clearance,[6],20.8 mL/min/kg
same,IC50,[7],307 nM
same,Ratio IC50,Homo sapiens [8],31
same,"remaining at 2 h, 1 µM",[9],98%
same,half-life,[10],1.2 h
same,IC50,[11],> 10000 nM
same,Activity,[12],Non-Toxic
same,Ratio IC50,Homo sapiens [13],28
same,EC50,[14],42.7 nM
